Screens: PubChem, several laboratories
S1P1 ag pot: agonists and agonism potentiators of human S1P1 receptor. AID 449. P21453. 56,000 tested, 0.57% active. S1P1 CRE-bla cells, forskolin, beta-lactamase FRET, potentiator mode; S1P1 agonist co-added at EC20, 2 nM; 100% = saturating reference agonist, 0% = basal. activation, % at 9.5 µM;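 active means activation above a cutoff set at the mean activation of all tested compounds plus 3 SD, cut at about 54% in these data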;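 further: forskolin at 4 µM as EC80 and the EC20 agonist is SEW2871; 100% = SEW2871 at its EC100 plus forskolin at EC80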
M1 agonist: activates the M1 muscarinic receptor; B-score at 10 µM; CHO-M1 cells, Fluo-4 calcium fluorescence, agonist mode; stronger effect = higher value; AID 626; 64,000 tested, 3% active;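 active means fluorescence rise, raw or as B-score row- and column-corrected plate score, outside the 99.7% band of its plate's samples, either direction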
D1 mod: D1 dopamine receptor (human) allosteric modulation | P21728 | HEK293 D1, CRE-luciferase, dopamine EC30 potentiation; actives deviate in either direction | 58,000 tested, 5.9% active | AID 641 | B-score at 10 µM;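 active means luminescence count or its row- and column-corrected plate score outside the 99.7% band of the plate's sample wells, on either side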
S1P3 ag: S1P3 (human) receptor agonism; Q99500; S1P3 NFAT-BLA reporter cells, FRET ratio; relative to 1 µM S1P, basal subtracted; activation, % at 4.5 µM; 60,000 tested, 0.1% active; AID 373;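 active means activation above the screen-wide mean plus 3 SD, cut at about 4.5% in these data, passing the limit was not always enough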
Target sequence (Q99500 whole entry, looked up): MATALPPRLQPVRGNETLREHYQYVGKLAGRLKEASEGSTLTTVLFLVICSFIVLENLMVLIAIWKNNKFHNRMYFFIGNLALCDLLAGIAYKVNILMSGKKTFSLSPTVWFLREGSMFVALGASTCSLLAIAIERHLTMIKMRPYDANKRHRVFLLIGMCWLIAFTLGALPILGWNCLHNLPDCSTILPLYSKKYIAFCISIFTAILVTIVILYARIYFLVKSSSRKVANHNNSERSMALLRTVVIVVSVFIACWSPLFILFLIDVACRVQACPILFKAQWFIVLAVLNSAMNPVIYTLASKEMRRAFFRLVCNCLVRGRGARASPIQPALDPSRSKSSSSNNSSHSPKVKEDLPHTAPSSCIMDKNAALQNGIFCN
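Assay system: CHO cells stably expressing human S1P3, Gα16 and NFAT-β-lactamase reporter. Timing: overnight plating, 4 h compound 37 °C, 2 h substrate RT. Signal: β-lactamase FRET emission ratio 460/535 nm. Measure: percent activation versus median 1 µM S1P response, basal-subtracted, per plate. Repeats: primary screen single test, confirmation screen in triplicate.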
M1 antagonist: M1 muscarinic receptor (rat) antagonism; CHO-M1 cells, Fluo-4 calcium, ACh EC80 antagonist mode; stronger effect = lower value; B-score at 10 µM; 64,000 tested, 3.4% active; AID 628; P08482;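 active means calcium fluorescence response, raw or row-and-column corrected B-score, differing from the plate sample mean either way at a set confidence level, mostly lower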
M1 ag confirm: confirmation of rat M1 muscarinic receptor agonists; shares compounds with M1 agonist; CHO-M1 cells, Fluo-4 calcium fluorescence, agonist mode; actives lie on both sides; fluorescence change (max-min) at 10 µM; 1,700 tested, 19% active; AID 1488;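 active means fluorescence change differs from the solvent-only DMSO control mean at a set confidence level in both duplicate runs; inconclusive means differs from solvent-only control mean in just one of two runs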;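 further: an EC20 dose of acetylcholine follows compound addition during the same imaging run; raw fluorescence intensity difference in instrument units with no normalization to controls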
M4 agonist ctr: rat M4 muscarinic agonism, M1 counter-screen. shares compounds with M1 agonist. CHO M4/Gqi5 cells, Fluo-4 calcium fluorescence, agonist mode; actives lie on both sides. fluorescence change (max-min) at 10 µM. 1,700 tested, 9% active. AID 1741;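 active means fluorescence change differing from the plate's solvent-only control wells at 99.7% confidence in both duplicates, whether higher or lower; inconclusive means differs from solvent controls in only one of two duplicates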
Numbers without * were called inactive; ? = inconclusive; . = no result given. Most compounds without a hit are left out; they make up all but 11% or so of the library.

SMILES	S1P1 ag pot	M1 agonist	D1 mod	S1P3 ag	M1 antagonist	M1 ag confirm	M4 agonist ctr
N#Cc1c(NCCO)nc(NCc2ccccc2)c2c1CCN(Cc1ccccc1)C2	-8	3.3*	.	0	-1.3	-3.8	-4.3
Cn1c(=O)n(Cc2ccc(F)cc2)c(=O)c2c1nc1n2CCCN1Cc1ccccc1	3	0.93	-0.24	-1	-0.42	.	.
COc1ccc(OCCn2c(NC(=O)c3ccco3)nc3ccccc32)cc1	.	-0.35	-0.18	-1	0.41	.	.
N=c1oc2c3c4c(cc2cc1C(=O)Nc1ccccc1)CCCN4CCC3	49	221*	.	0	-15*	3358*	2806*
CCOC(=O)c1ccc(-n2c(=O)[nH]c3ccccc3c2=O)cc1	-2	-2*	-0.43	-1	0.55	?	-75
CC(SCCc1ccccn1)C(=O)O (stereo not given)	-19	0.56	-0.62	0	0.085	.	.
COc1cc(OC)cc(C(=O)Nc2cccc(C(C)=O)c2)c1	.	0.25	-0.83	.	-0.6	.	.
Cc1noc(C)c1CSCC(=O)OCc1nc2ccccc2c(=O)n1CC#N	.	-1.7	-0.48	.	0.4	.	.
O=C(c1cc(-c2ccncc2)nc2ccc(Cl)cc12)N1CCN(C(=O)C2CCCO2)CC1 (stereo not given)	-9	2.9*	-0.19	-1	-0.26	-29	-48
O=C(CSc1nnc(-c2ccco2)o1)N1c2ccccc2CCc2ccccc21	11	1.3	0.58	0	-0.096	.	.
CCOc1cc(C(=O)Nc2ccccc2N2CCN(S(C)(=O)=O)CC2)cc(OCC)c1OCC	11	1.8*	-0.19	-1	-0.43	-20	-34
CCOc1ccc2nc(N3CCCCCC3)sc2c1	-10	0.14	-0.79	1	0.77	.	.
COCCn1nnnc1C(c1ccc(O)c(OC)c1)N1CCc2ccccc2C1 (stereo not given)	-12	4*	0.65	0	0.0035	-10	-28
CCOc1ccc(C2C=C(c3ccc(C)cc3)Nc3ncnn32)cc1 (stereo not given)	13	5.5*	-0.58	-1	-0.86	129*	?
Cc1ccc(C2/C(=C(\O)c3ccc4c(c3)OCCO4)C(=O)C(=O)N2CCCN(C)C)o1 (stereo not given)	-3	-1.3	.	0	-0.33	.	.
Clc1c(CSc2nc3ccccc3o2)nc2ccccn12	-12	21*	-0.61	0	-1.2	2.1	-23
Cc1c(C(=O)OCC2CCCO2)[nH]c2c1C(=O)CC(c1ccc(N(C)C)cc1)C2 (stereo not given)	11	0.012	-2.2	0	-0.36	.	.
O=C(CSc1nnc(COc2ccccc2Cl)o1)NC(=O)NC1CCCC1	18	0.79	-1.3	-1	-0.72	.	.
COc1ccc(-c2c3c(=O)n(C)c(=O)n(C)c3cn2Cc2ccccn2)cc1	-5	-0.39	-1.1	-2	-0.27	.	.
COc1ccc(CNC(=O)c2csnn2)cc1	1	0.43	0.81	-1	0.1	.	.
CN1C(=O)C(O)(CC(=O)c2ccccn2)c2cc(Br)ccc21 (stereo not given)	19	-2.7*	.	-1	0.44	?	-54
Cc1cc(C(=O)CSc2nnc(-c3ccco3)o2)c(C)n1-c1ccc2c(c1)OCCO2	62*	12*	.	0	-0.29	?	-44
Cc1occc1-c1nnc(SCC(=O)NCc2cccs2)n1-c1ccc(F)cc1	2	0.45	-0.38	-1	-0.053	.	.
CCCCCn1c(=O)[nH]c2cc(C(=O)NCCN(CC)CC)ccc2c1=O	.	-2.1*	-1.9	.	-0.5	-36*	-92
Cc1cc2ncn(C3CC(=O)N(Cc4ccccc4)C3=O)c2cc1C (stereo not given)	.	5.8*	-0.39	0	-0.59	?	-18
SMILES	S1P1 ag pot	M1 agonist	D1 mod	S1P3 ag	M1 antagonist	M1 ag confirm	M4 agonist ctr
COc1ccc2nc(N3CCC(C)CC3)c(C#N)cc2c1	17	4*	0.9	1	-1.1	22	?
Nn1cc(-c2ccccc2)nc1SCC(=O)NCCN1C(=O)CSC1=O	11	-0.053	-0.2	0	0.21	.	.
CC(Nc1ncnc2nc[nH]c12)c1ccccc1 (stereo not given)	-7	2.8*	-0.81	-1	0.32	-14	-29
COC(=O)CC1C(=O)NCCN1C(=O)Nc1ccccc1 (stereo not given)	-2	-0.59	-0.19	-1	0.65	.	.
CCN=C1SC(CC(=O)Nc2sc(C)c(C)c2C(=O)OC)C(=O)N1CC (stereo not given)	0	-0.61	1.1	0	0.18	.	.
CCOC(=O)c1ccc(NC(=O)CCC(CC)C(=O)O)cc1 (stereo not given)	6	-0.99	.	-3	0.25	.	.
CCC(=O)c1ccc(OCC(O)Cn2c(C)nc3ccccc32)cc1 (stereo not given)	23	6.8*	-2.2	-1	-0.93	-34*	-96
Cc1ccc(S(=O)(=O)N(Cc2cc3cc4c(cc3[nH]c2=O)OCCO4)CC2CCCO2)cc1 (stereo not given)	-5	-0.51	0.93	0	0.2	.	.
Cn1c(=O)[nH]c(=O)c2c1nc(N(CCO)Cc1ccccc1)n2CCCc1ccccc1	.	0.36	.	.	-0.18	.	.
COc1ccc(Cn2c(=O)oc3ccc(C)cc32)cc1OC	46	13*	0.92	0	0.11	4.2	-29
CCN(C1CCCCC1)S(=O)(=O)c1ccc(S(=O)(=O)NCc2ccncc2)cc1	88*	3.7*	-1.3	-2	-2.2*	11	-28
O=C(CSc1ncn[nH]1)NCCCc1ccccc1	-1	.	.	0	.	.	.
O=S(=O)(c1ccccc1)N(C1=NCCS1)S(=O)(=O)c1ccccc1	4	0.17	-0.17	-1	0.8	.	.
COc1ccccc1N1CCN(Cc2nc(N)nc(Nc3ccc(C)c(Cl)c3)n2)CC1	20	3.3*	-1.3	0	0.25	?	?
CSC1=C(C#N)C(CC(C)C)C(C(C)=O)=C(C)N1 (stereo not given)	-27	0.9	-1.3	0	0.24	.	.
Cc1cccc(N2CCN(C(=O)CCn3c(=S)[nH]c4cc5c(cc4c3=O)OCO5)CC2C)c1 (stereo not given)	.	2.5*	0.37	.	-0.17	-6.2	-24
O=C(O)c1ccccc1C1=Nc2ccc(O)cc2Oc2cc(O)ccc21	-16	32*	-0.75	-1	0.38	418*	403*
CCOC(=O)C1CCCN(c2nc(C)nc3c2oc2ccccc23)C1 (stereo not given)	.	1.8*	.	.	0.57	-8.2	-29
